One data set has as its system CCRF-CEM. Kind of data set: Cytotoxicity against human CEM cells after 2 to 4 days by MTT assay. In kind it is cell-based. In a few lines: (§1)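 Cytotoxicity in human PBM cells, Vero (African green monkey kidney epithelial) cells and CEM (human T-cell-derived line) cells, with compounds tested up to 100 μM.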
A general note: Formazan colour is commonly taken as a measure of viable cells.

Another data set deals with Vero. As to the kind of experiment: Cytotoxicity against African green monkey Vero cells after 2 to 4 days by MTT assay. The data set is classed as cell-based. Particulars: chlorocebus sabaeus. In a few lines:
as §1

In a further data set the test system is Huh-7. Kind of data set: Cytotoxicity against human HuH7 cells after 2 to 4 days by MTT assay. In kind it is cell-based.
For data set [1], the system named is PBMC. As to the kind of experiment: Cytotoxicity against human PBMC after 2 to 4 days by MTT assay. In kind it is cell-based. Put shortly:
as §1

The subject of the next data set is Hepatitis B virus. As to the kind of experiment: Antiviral activity against Hepatitis B virus infected in human HepAD38 cells after 5 days. The data set is classed as functional, organism-based. Particulars: HePAD38, 120 h.
The subject of data set [2] is Human immunodeficiency virus 1. As to the kind of experiment: Antiviral activity against Human immunodeficiency virus 1 LAI infected in PHA-stimulated human PBMC. The data set is classed as functional, organism-based.
The next data set has as its system HepG2. Kind of data set: Cytotoxicity against human HepG2 cells after 2 to 4 days by neutral red dye uptake assay. The data set is classed as cell-based.
Data set [3] relates to PBMC. As to the kind of experiment: Drug metabolism in human PBMC assessed as dioxolane-A triphosphate level measured per 10^6 cells at 50 uM after 4 hrs by LC-MS/MS analysis. The data set is classed as ADME, cell-based. On the set-up: unit: pmol/10^6 cells.
Another data set is described as follows: in vivo. As to conditions: mouse.
Data set [4] concerns PBMC. Kind of data set: Drug metabolism in human PBMC assessed as 6-cyclopropylamino purine dioxolane triphosphate level measured per 10^6 cells at 50 uM after 4 hrs by LC-MS/MS analysis. In kind it is ADME, cell-based.

Molecules are shown by their SMILES.

This is an account of results in ChEMBL document CHEMBL2406962, “Adenosine Dioxolane Nucleoside Phosphoramidates as Antiviral Agents for Human Immunodeficiency and Hepatitis B Viruses” (ACS Med Chem Lett, 2013).

One may read the CC50 as the concentration at which the toxic effect on the cells reaches its halfway point. The EC50 is the midpoint of the concentration-response curve. In general, LD50 refers to the dose expected to kill half of the subjects tested.

On to `OC[C@@H]1OC[C@H](n2cnc3c(NC4CC4)ncnc32)O1`, for which the CC50 in the data set on CCRF-CEM, in the data set on Vero, in the data set with Huh-7, in the data set on PBMC [1] and in the data set on HepG2 was more than 100 µM each time. Besides, the EC50 in the data set with Hepatitis B virus is more than 10 µM; in [2], 92000 nM.
Turning to `CCOC(=O)CCc1ccccc1OP(=O)(N[C@@H](C)C(=O)OCC)OC[C@@H]1OC[C@H](n2cnc3c(OC)ncnc32)O1` (stereo partly drawn), the CC50 in the data set with CCRF-CEM was more than 100 µM; in the data set on Vero, 93 µM; with Huh-7, 80 µM; in the data set with PBMC [1] it was more than 100 µM; with HepG2 it was more than 100 µM. The values for the EC50 (in the data set with Hepatitis B virus; in data set [2]) were more than 10 µM and 420 nM, respectively.
For the molecule `CCOC(=O)[C@H](C)NP(=O)(OC[C@@H]1OC[C@H](n2cnc3c(N)ncnc32)O1)Oc1ccccc1` (stereo partly drawn), the CC50 is 18 µM with CCRF-CEM; 80 µM with Vero; 7.3 µM with Huh-7; 2 µM in the data set on PBMC [1]; more than 100 µM in the data set on HepG2. In addition, the Drug metabolism with PBMC [3] was determined as 200 pmol. The 50% effective concentration (EC50) with Hepatitis B virus stood at 0.03 µM; in data set [2] it was 0.56 nM.
For the molecule `Oc1ccccc1` [PHENOL], the LD50 in the data set “in vivo” came to 270 mg/kg.
As to `CC(C)OC(=O)CCc1ccccc1OP(=O)(N[C@@H](C)C(=O)OC(C)C)OC[C@@H]1OC[C@H](n2cnc3c(NC4CC4)ncnc32)O1` (stereo partly drawn), the CC50 in the data set with CCRF-CEM was 84 µM; in the data set on Vero, more than 100 µM; with Huh-7 it was 57 µM; with PBMC [1], more than 100 µM; with HepG2, more than 100 µM. Moreover, the half-maximal effective concentration (EC50) with Hepatitis B virus was more than 10 µM; in data set [2], 11000 nM.
For the molecule `CCOC(=O)CCc1ccccc1OP(=O)(N[C@@H](C)C(=O)OCC)OC[C@@H]1OC[C@H](n2cnc3c(N)ncnc32)O1` (stereo partly drawn), the CC50 with CCRF-CEM is 53 µM; in the data set with Vero it was 36 µM; in the data set on Huh-7, 12 µM; in the data set with PBMC [1] it was 12 µM; in the data set on HepG2 it was more than 100 µM. The Drug metabolism in the data set with PBMC [3] is given as 90 pmol. For the same molecule, the results for the 50% effective concentration (EC50) (with Hepatitis B virus; in data set [2]) were 0.3 µM and 3.3 nM, respectively.
Take `CCOC(=O)CCc1ccccc1OP(=O)(N[C@@H](C)C(=O)OCC)OC[C@@H]1OC[C@H](n2cnc3c(NC4CC4)ncnc32)O1` (stereo partly drawn): the CC50 was more than 100 µM in the data set on CCRF-CEM; more than 100 µM in the data set with Vero; 65 µM in the data set with Huh-7; more than 100 µM in the data set on PBMC [1]; more than 100 µM in the data set on HepG2. In addition, the Drug metabolism stood at 0.14 pmol in the data set with PBMC [3] and 0.19 pmol in the data set on PBMC [4]. The EC50 was more than 10 µM in the data set on Hepatitis B virus and 770 nM in [2].
`COc1ncnc2c1ncn2[C@H]1CO[C@@H](COP(=O)(N[C@@H](C)C(=O)OC(C)C)Oc2ccccc2CCC(=O)OC(C)C)O1` (stereo partly drawn): the CC50 with CCRF-CEM is more than 100 µM; with Vero, more than 100 µM; in the data set on Huh-7 it was 52 µM; with PBMC [1], more than 100 µM; in the data set with HepG2 it was more than 100 µM. Moreover, the EC50 was more than 10 µM in the data set on Hepatitis B virus and 7000 nM in [2].
On to `Nc1ncnc2c1ncn2[C@H]1CO[C@@H](CO)O1`, for which, in the data set on PBMC [3], the Drug metabolism was determined as 0.18 pmol.
Turning to `CCOC(=O)[C@H](C)NP(=O)(OC[C@@H]1OC[C@H](n2cnc3c(NC4CC4)ncnc32)O1)Oc1ccccc1` (stereo partly drawn), the CC50 in the data set with CCRF-CEM, in the data set with Vero, with Huh-7, in the data set on PBMC [1] and in the data set on HepG2 was more than 100 µM each time. The values for the Drug metabolism in the data set on PBMC [3] and in the data set with PBMC [4] were 0.11 pmol and 0.13 pmol, respectively. Besides, the values for the EC50 (in the data set on Hepatitis B virus; in data set [2]) were 0.8 µM and 86 nM, respectively.
On to `CCOC(=O)[C@H](C)NP(=O)(OC[C@@H]1OC[C@H](n2cnc3c(OC)ncnc32)O1)Oc1ccccc1` (stereo partly drawn), for which the CC50 is more than 100 µM in the data set on CCRF-CEM; more than 100 µM with Vero; 80 µM in the data set on Huh-7; more than 100 µM in the data set with PBMC [1]; more than 100 µM in the data set on HepG2. Besides, the EC50 in the data set with Hepatitis B virus was more than 10 µM; in data set [2], 340 nM.
As to `Nc1nc(N)c2ncn([C@H]3CO[C@@H](CO)O3)c2n1` [AMDOXOVIR], the CC50 in the data set with CCRF-CEM, in the data set with Vero, with Huh-7, in the data set with PBMC [1] and with HepG2 was more than 100 µM throughout. The EC50 with Hepatitis B virus was more than 9 µM; in data set [2], 400 nM.
